# Sampled rows, rich in hits. Any-hit rate of the full collection: about 2.3%.
# TAAR1 agonist – agonists of human TAAR1; CHO RD-HGA16 TAAR1, Fluo-8 calcium fluorescence; vehicle wells 0%, saturating PEA agonist 100%; activation, % at 3 µM; Q96RJ0; actives 0.99% (n = 360,000);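 active = activation above the mean activation of all test compounds in the run plus 3 SD, cut at about 38% in these data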
# Target sequence (Q96RJ0 whole entry, looked up): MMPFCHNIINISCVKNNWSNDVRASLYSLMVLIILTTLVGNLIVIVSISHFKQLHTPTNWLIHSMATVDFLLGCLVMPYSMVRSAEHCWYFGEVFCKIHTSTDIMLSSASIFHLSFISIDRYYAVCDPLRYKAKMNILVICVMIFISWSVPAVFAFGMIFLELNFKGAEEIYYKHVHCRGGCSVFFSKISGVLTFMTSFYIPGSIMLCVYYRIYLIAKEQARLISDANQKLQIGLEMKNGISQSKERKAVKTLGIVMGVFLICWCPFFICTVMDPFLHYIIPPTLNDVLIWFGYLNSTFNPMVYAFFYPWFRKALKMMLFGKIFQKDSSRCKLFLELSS
#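 System: CHO RD-HGA16 cells carrying human TAAR1 plus Gα16; Incubation: 17-24 h seeding, 75 min 37 °C dye, 30 min RT; Measured by: Fluo-8 fluorescence, 5 s baseline then 140 s kinetic read; Control set: DMSO and PEA EC100; Replication: single well for each compound.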
# OXTR agonist – agonists of human oxytocin receptor. P30559. CHO-OTR cells, Fluo-8 calcium fluorescence; normalized: DMSO 0%, oxytocin 100%. activation, % at 3 µM. actives 0.32% (n = 320,000). AID 2435;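 active = activation above the mean of all tested compounds plus 3 SD, cutoff set per screening run, cut at about 20% in these data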;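 also: peak over basal fluorescence ratio from a 100 s FLIPR kinetic read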
# V1R ag counter – activates human V1a receptor in oxytocin agonist counter-screen; P37288; CHO-V1R cells, Fluo-8 calcium fluorescence, agonist mode; 0% DMSO, 100% 3 nM vasopressin; activation, % at 3 µM; actives 0.25% (n = 320,000);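 active = activation above the mean activation of all tested compounds plus 3 SD, per screening run, cut at about 20% in these data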;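 also: signal is peak over basal fluorescence ratio across a 100 second FLIPR read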
# OXTR potentiate – potentiators of human oxytocin receptor; actives 0.061% (n = 320,000); AID 2445; activation, % at 3 µM; CHO-OTR cells, Fluo-8 calcium fluorescence, potentiator mode; 0% = oxytocin EC15, 100% = EC100;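 active = activation above that plate's cutoff, the mean activation of tested compounds plus 3 SD, cut at about 6.6% in these data, passing the limit was not always enough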;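 also: 100% uses oxytocin at 75 nM as the full agonist control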
#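 Replication – single well per compound, singlicate · Assay system – CHO cell line stably expressing human OTR · Timing – 6 min pre-incubation, 100 s read · Measure – normalized max/min fluorescence ratio, % activation · Doses – 3.0 µM, one dose · Detection – Fluo-8 calcium dye fluorescence · Probe or stimulus – oxytocin near EC15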
# TAAR1 antagonist – antagonists of human TAAR1; CHO RD-HGA16 TAAR1, Fluo-8 calcium fluorescence, antagonist; inhibition, % at 3 µM; actives 1.5% (n = 360,000); AID 624466;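 active = inhibition above a per-plate cutoff, the mean inhibition of test compounds on that plate plus 3 SD, cut at about 49% in these data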;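 also: 0% = DMSO plus EC80 beta-PEA response and 100% = DMSO alone without agonist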
#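 Test system – hTAAR1-expressing CHO RD-HGA16 cells, Gα16-coupled · Reagent – β-PEA at EC80 concentration, post-compound challenge · Compound dosing – 3 µM, single point · Timing – 140 s kinetic read after compound, 140 s after agonist · Detection – Fluo-8 intracellular calcium dye fluorescence, real-time kinetic reads · Control set – DMSO and EC80 PEA controls · Repeats – n of 1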
# * marks the source's active call; other numbers are inactive results; x = no result shown.
SMILES,TAAR1 agonist,OXTR agonist,V1R ag counter,OXTR potentiate,TAAR1 antagonist
COc1ccccc1N1CCN(C(=O)c2ccc(COc3cccc4c3OC(C)(C)C4)cc2)CC1,0,-1,0,-1,56*
COc1ccc(-c2coc3c(C(=O)Nc4cc(OC)c(OC)c(OC)c4)cccc23)c(C)c1,1,x,x,x,63*
CCC(NC(=O)c1cc(COc2ccc(F)cc2Cl)on1)c1ccncc1 (centres undefined),43*,x,x,x,24
O=C(COC(=O)Cc1c[nH]c2ccccc12)Nc1ccccc1,3,2,1,-6,9
O=C(Nc1ccccc1Cc1ccccc1)C1CC(=O)N(c2ccc3c(c2)OCCO3)C1 (centres undefined),6,0,1,-12,-14
O=C(C[C@@H]1C[C@H]2c3cc(NC(=O)c4cccnc4)ccc3O[C@H]2[C@H](CO)O1)NCc1ccc(Oc2ccccc2)cc1,2,x,x,x,21
Cc1c(C(=O)Nc2ccc(F)cc2)oc2ccc(S(=O)(=O)N3CCCC3)cc12,2,1,2,-7,15
COc1cc(OC)c(OC)cc1/C=N/NC(=O)c1cnccn1,6,-1,0,-8,11
COC(=O)Cc1cc(=O)[nH]c(/N=C(\N)Nc2ccc(C)cc2)n1,5,0,1,-2,-9
Cc1ccccc1C(=O)c1cccn1CC(=O)NCc1ccc(F)cc1,3,-1,-1,0,-23
CCOC(=O)C1=C(COC(=O)/C=C/c2cccc(F)c2)NC(=O)NC1C (centres undefined),18,2,1,-6,52*
CN1C[C@@H]2[C@@H]3C(=O)N(Cc4ccccc4)C(=O)[C@@H]3[C@](Cc3ccccc3)(C1=O)N2C(=O)c1ccc(C(C)(C)C)cc1,42*,x,x,x,17
COC(=O)c1ccc(CN2CCC(n3nccc3NC(=O)C3CCCC3)CC2)cc1,0,0,2,-2,-11
CCOC(=O)CCNC(C)C1COc2ccccc2O1 (centres undefined),14,-1,-1,-8,-2
O=C(NCCc1ccccc1)c1cc(-c2ccc3c(c2)OCO3)on1,38*,-1,-1,-6,11
O=C(c1ccc(Cl)c(S(=O)(=O)N2CCCCC2)c1)N1CCN(Cc2ccccc2)CC1,3,1,3,-6,-28
CC(C)(C)OC(=O)N1CCCC(C(=O)Nc2cccc(C(=O)NCCCCc3ccccc3)c2)C1 (centres undefined),12,x,x,x,56*
COc1cccc2sc(N(CCCN(C)C)C(=O)c3ccc(S(=O)(=O)N4CCCc5ccccc54)cc3)nc12,40*,7,8,-14,23
O=C1NC[C@H](CCCCN2C[C@H](Cc3ccc(O)cc3)N(CCc3ccccc3)C(=O)C2=O)N(Cc2ccccc2)C1=O,2,x,x,x,-9
CCN(C[C@H]1N[C@@](C)(C(=O)OC)[C@H]2C(=O)N(Cc3ccccc3)C(=O)[C@@H]12)C(=O)c1ccc(C(C)(C)C)cc1,11,-2,1,-2,51*
O=C(Nc1ccccc1)Nc1ccc2snnc2c1,40*,18,12,-22,17
CCCOc1ccc(N2C(=O)CC(NCCNc3ccc([N+](=O)[O-])cn3)C2=O)cc1 (centres undefined),4,-2,1,-8,3
Cn1nccc1-c1ccc(C(=O)Nc2cccc(NS(C)(=O)=O)c2)c2occc12,17,x,x,x,35
O=C(NCCc1c[nH]c2ccccc12)C(=O)c1c[nH]c2ccccc12,40*,3,1,-10,62*
O=C(NCc1ccc2c(c1)OCO2)C(=O)NC1CCCCC1,4,1,-1,-12,-21
SMILES,TAAR1 agonist,OXTR agonist,V1R ag counter,OXTR potentiate,TAAR1 antagonist
O=C(CSc1n[nH]c(-c2ccc(Br)cc2)n1)NC1CCCC1,43*,4,7,-6,67*
Cc1ccc2[nH]c(C(=O)N/N=C/c3ccccc3C(=O)O)c(-c3ccccc3)c2c1,6,0,1,-7,3
CC(C)[C@H](NC(=O)OCc1ccccc1)C(=O)OCc1cc(=O)oc2cc(O)ccc12,5,5,5,-16,54*
O=C(NCCN1C(=O)S/C(=C/c2cccnc2)C1=O)c1cccs1,1,0,1,-3,3
Cc1cccc(OCCSc2nc3c([nH]2)c(=N)ncn3Cc2ccccc2)c1,19,0,3,-9,56*
COc1cc(-c2c(C#N)c(N)nc3c2c(C)nn3-c2ccc(C)c(C)c2)cc(OC)c1OC,1,0,0,-5,3
CCOC(=O)c1cc(C(=O)OCC)c(=O)[nH]c1SCc1ccccc1,41*,-2,2,-17,-27
Cc1[nH]c2ccccc2c1C(=O)C(=O)NCCc1c[nH]c2ccccc12,45*,7,4,-8,75*
CCN(CC(=O)Nc1ccc(NC(C)=O)cc1)C(=O)c1cn(-c2ccccc2)nc1-c1cccs1,13,x,x,x,64*
CO/N=C(\CS(=O)(=O)Cc1ccc(OC)cc1)c1ccc(Cl)cc1,43*,-1,0,-1,24
CCCOc1cccc(C(=O)Nc2ccc3c(c2)OCCO3)c1,-3,-2,-1,4,-12
C=CCN=C1NC(c2cccc(F)c2)C(C(=O)OC)=C(C)N1Cc1ccccc1C(F)(F)F (centres undefined),5,x,x,x,13
N#Cc1c(NCCCO)nc(NCc2ccccc2)c2c1CCN(Cc1ccccc1)C2,17,-1,0,-16,55*
O=C(/C=C/c1ccc(F)cc1)c1cc(Br)ccc1O,-2,-2,-2,-5,-5
CCCC(=O)N1CCCC1(C)C(=O)NCc1ccc(SC)cc1 (centres undefined),-1,x,x,x,0
COc1ccc(CNn2c(-c3cccs3)nc3ccccc3c2=O)cc1OC,13,-2,3,-15,51*
COc1cc(-c2cc(C(=O)Nc3cc(S(=O)(=O)N4CCOCC4)ccc3O)c3ccccc3n2)cc(OC)c1OC,1,0,1,-5,51*
O=C(OCc1nc2scc(-c3ccccc3)c2c(=O)[nH]1)c1ccco1,5,0,0,-6,24
COc1ccc(S(=O)(=O)N2CCN(c3nc(-c4cccnc4)nc4ccccc34)CC2)cc1,4,0,3,-4,37
O=C1NC[C@H](CCCCN2C[C@H](Cc3ccc(O)cc3)N(CCc3ccc(O)cc3)C(=O)C2=O)N(Cc2ccccc2)C1=O,43*,x,x,x,-13

# Screens: PubChem BioAssay, The Scripps Research Institute Molecular Screening Center
